Active and inactive are the calls of the source. No cut-off for these calls is given here.
Key:
Mus musculus [1] = species: Mus musculus; assay: Binding affinity to amyloid beta plaques in transgenic C57BL6 mouse cortex expressing APP Swedish mutant/PSEN1 at 370 KBq/100 ul after 1 hr by autoradiographic analysis; conditions: tested as the 18F-labelled form
How it was run: (§1)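 Paraffin brain sections from 12-month-old Tg mice (C57BL6, APPswe/PSEN1) and age-matched controls, deparaffinized through xylene and graded ethanol, then PBS (0.2 M, pH 7.4) 30 min. Incubated with 18F tracer (370 KBq per 100 μL) 1 h at room temperature, washed in 40% EtOH, rinsed in water, then phosphor plate exposure 2 h. The same sections were afterwards stained with 0.125% thioflavin S in 10% EtOH for 3 min and washed in 40% EtOH.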

Mus musculus [2] = species: Mus musculus; assay: Binding affinity to amyloid beta plaques in transgenic C57BL6 mouse hippocampus expressing APP Swedish mutant/PSEN1 at 370 KBq/100 ul after 1 hr by autoradiographic analysis; format: tissue-based; conditions: tested as the 18F-labelled form; how it was run: as §1
Mus musculus [3] = species: Mus musculus; assay: Binding affinity to amyloid beta plaques in transgenic C57BL6 mouse hippocampus expressing APP Swedish mutant/PSEN1 at 370 KBq/100 ul after 1 hr by thioflavinS-staining method; format: tissue-based; conditions: tested as the 18F-labelled form; how it was run: as §1
Mus musculus [4] = species: Mus musculus; assay: Binding affinity to amyloid beta plaques in transgenic C57BL6 mouse cortex expressing APP Swedish mutant/PSEN1 at 370 KBq/100 ul after 1 hr by thioflavinS-staining method; conditions: tested as the 18F-labelled form; how it was run: as §1
[5] = Displacement of [125I]-IMPY from amyloid beta (1 to 42) fibrils after 2 hrs by gamma-counting analysis
How it was run: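 Competition binding with aggregated Aβ1-42 fibrils and [125I]IMPY (60000−100000 cpm/100 μL) in 0.05% BSA (1 mL total); inhibitors 10⁻⁴−10^−8.5 M in ethanol. Incubated 37 °C for 2 h, then GF/B vacuum filtration with PBS (0.02 M, pH 7.4) washes and γ counting. Three repeats; IC50 converted to Ki by Cheng−Prusoff.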

Activity (Mus musculus [1]) | Activity (Mus musculus [2]) | Activity (Mus musculus [3]) | Activity (Mus musculus [4]) | Ki [5] [nM] | Compound
Active | Active | Active | Active | 2.7 | CN(C)c1ccc(-c2nc3cc(OCCF)ccc3o2)cn1
– | – | – | – | 4.6 | CN(C)c1ccc(-c2nc3ccc(OCCOCCF)cc3s2)cn1
– | – | – | – | 7.3 | CN(C)c1ccc(-c2nc3cc(OCCOCCF)ccc3o2)cn1
